One block for each molecule: values may come before it. Calls of active or inactive are those of the source. No cut-off for these calls is given here.
What was measured:
Mus musculus [1] = assay: Inhibition of mouse intraperitoneally.; format: functional; settings: ip
Outline: (§1)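 Inhibition of exploratory locomotor activity, scored together with motor coordination (ataxia). ED50 generated from four to five doses, with 5–12 animals per dose.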

[2] = target: Dopamine receptor (Rattus norvegicus) (UniProt P25115+P19020+P30729+P18901+P61169); assay: Inhibitory binding activity against dopamine receptor in rat striatal membranes using [3H]HAL as the radioligand.; format: cell membranes; parameters: concentration or dose not given beside the values; settings: Striatum; Membrane; concentration not given here
Outline: (§2)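 [3H]Haloperidol displacement from rat striatal DA receptors, run in duplicate. IC50 obtained by nonlinear regression from four to five concentrations.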

Rattus norvegicus [3] = assay: Percentage of rats showing signs of stereotyped behavior at 30 mg/kg subcutaneous dose and followed 1 hr later by 10 mg/kg sc of SKF-38393 and animals observed for 30 min postdose before being; format: functional
Outline: (§3)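 Naive rats, six per dose, received compound, then SKF 38393 (10 mg/kg sc) 1 h later. They were rated for repetitive rearing, head-swaying, sniffing, licking and gnawing of at least 5 s duration. Result given as the percentage of rats showing stereotypy.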

Rattus norvegicus [4] = assay: Compound tested for its effective dose to inhibit rat locomotor activity after sc administration of the compound.; format: functional
Outline: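 Rats dosed sc, with locomotor activity recorded for 30 min immediately after dosing. ED50 generated from four to five doses using 5–12 animals per dose, reported with ±95% confidence limits.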

Rattus norvegicus [5] = assay: Compound tested for its effect on reversal of 6-OHDA induced depression in rats after sc administration.; format: functional
Outline: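 Rats lesioned at least 1 month earlier with 6-OHDA (20 μg icv) plus pargyline (50 mg/kg ip) and desipramine (25 mg/kg ip), giving about 90% brain DA depletion. Drug given sc, then locomotor activity recorded for 30 min from dosing. ED200 estimated from three or four doses, six rats per dose.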

Rattus norvegicus [6] = assay: Percentage of rats showing signs of stereotyped behavior at 30 mg/kg subcutaneous dose and animals observed for 30 min postdose.; format: functional
Dopamine receptor = assay: Compound was tested for inhibitory binding activity against Dopamine receptor in rat striatal membranes using [3H]HAL as the radioligand.; format: cell membranes, Striatum, Membrane; outline: as §2
Rattus norvegicus [7] = assay: Inhibition of rat locomotor activity after being administered perorally.; format: functional; settings: po; outline: as §1
Rattus norvegicus [8] = assay: Compound tested for % reversal of DOPA accumulation at an intraperitoneal dose of 30 mg/kg.; format: functional
Outline: (§4)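 Rats dosed 1 h before sacrifice, with GBL (750 mg/kg ip) at 30 min and NSD 1015 (100 mg/kg ip) at 25 min before sacrifice. Striatal DOPA measured by HPLC with electrochemical detection. Value is percent reversal of the GBL-induced DOPA rise.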

Rattus norvegicus [9] = assay: Percentage of rats showing signs of stereotyped behavior at 0.3 mg/kg subcutaneous dose and animals observed for 60 min postdose.; format: functional
Mus musculus [10] = assay: Compound was tested for inhibition of mouse locomotor activity after being administered intraperitoneally.; settings: ip
Rattus norvegicus [11] = assay: Compound tested for % inhibition of DA neuronal firing at an intraperitoneal dose of 2.5 mg/kg.; format: functional; settings: ip
Rattus norvegicus [12] = assay: Effect on DOPA accumulation level at an intraperitoneal dose of 30 mg/kg in rat.; format: functional
Rattus norvegicus [13] = assay: Compound tested for % reversal of DOPA accumulation at an intraperitoneal dose of 30 mg/kg. Negative value in parenthesis indicates further % increase in DOPA levels over GBL-induced increase.; format: functional; outline: as §4
Rattus norvegicus [14] = assay: Compound tested for % reversal of DOPA accumulation at an intraperitoneal dose of 30 mg/kg; Inactive; format: functional, organism-based; parameters: dose 30 mg/kg; outline: as §4
Rattus norvegicus [15] = assay: Percentage of rats showing signs of stereotyped behavior at 30 mg/kg peroral dose and followed 1 hr later by 10 mg/kg sc of SKF-38393 and animals observed for 60 min postdose before being; format: functional; outline: as §3
Rattus norvegicus [16] = assay: Percentage of rats showing signs of stereotyped behavior at 30 mg/kg peroral dose and animals observed for 60 min postdose.; format: functional; settings: route oral
Rattus norvegicus [17] = assay: Compound was tested for inhibition of […] locomotor activity after being administered perorally.; format: functional; settings: po
Outline: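 Mice dosed orally and scored for inhibition of exploratory locomotor activity, with motor coordination (ataxia) also checked. ED50 generated from four to five doses using 5–12 animals per dose.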

Rattus norvegicus [18] = assay: Effect on DOPA accumulation level at an intraperitoneal dose of 0.5 mg/kg in rat; format: functional
Rattus norvegicus [19] = assay: Percentage of rats showing signs of stereotyped behavior at 55 mg/kg peroral dose and followed 1 hr later by 10 mg/kg sc of SKF-38393 and animals observed for 60 min postdose before being; format: functional; outline: as §3
Rattus norvegicus [20] = assay: Percentage of rats showing signs of stereotyped behavior at 110 mg/kg peroral dose and animals observed for 60 min postdose.; format: functional; settings: route oral
[21] = Compound was tested for its inhibition of Sidman avoidance after peroral administration in Squirrel monkeys.; format: functional; settings: po
Outline: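 Sidman avoidance in mature squirrel monkeys, oral dosing. ED50 ± SEM generated from three doses, four animals per dose.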

[22] = Compound tested for its liability for extrapyramidal side effects (EPS) in terms of no. of animals showing signs of EPS/no. of animals tested upon peroral administration at a dose of 2.5 mg/Kg; 3/3; format: functional
Rattus norvegicus [23] = assay: Percentage of rats showing signs of stereotyped behavior at 15 mg/kg peroral dose and followed 1 hr later by 10 mg/kg sc of SKF-38393 and animals observed for 60 min postdose before being; format: functional
Outline: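 Part 2: oral dose given to naive rats, six per dose, followed 1 h later by SKF 38393 (10 mg/kg sc). Stereotypy (repetitive rearing, head-swaying, sniffing, licking, gnawing lasting ≥5 s) rated over 60 min. Reported as percent of rats affected.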

- inhibition [2]: 0%
SMILES: O=C1CN(CCCOc2ccc3c(=O)ccoc3c2)CC(=O)N1c1ccccc1
- ED50 (Mus musculus [1]): > 30 mg/kg

SMILES: CCCN1CCCC(c2ccccc2)C1 (single isomer, unassigned; (+))
- Animals (Rattus norvegicus [3]): 100%
- ED50 (Rattus norvegicus [4]): 3 mg/kg
- ED200 (Rattus norvegicus [5]): 0.48 mg/kg
- Animals (Rattus norvegicus [6]): 16%

- IC50 (Dopamine receptor): 884 nM
SMILES: O=c1ccoc2cc(OCCCN3CCCN(c4ccccc4)CC3)ccc12
- ED50 (Mus musculus [1]): > 30 mg/kg

- inhibition [2]: 26%
SMILES: CCN(CCCOc1ccc2c(=O)ccoc2c1)CCCc1ccccc1
- ED50 (Mus musculus [1]): > 30 mg/kg

- inhibition [2]: 0%
SMILES: O=c1ccoc2cc(OCCCN3CCN(c4ncccn4)CC3)ccc12
- ED50 (Mus musculus [1]): 12.4 mg/kg
- ED50 (Rattus norvegicus [7]): 15.6 mg/kg

- inhibition [2]: 41%
SMILES: Cc1ccc(N2CCN(CCCOc3ccc4c(=O)ccoc4c3)CC2)cc1C
- Reversal (Rattus norvegicus [8]): -29%

SMILES: CN1CCc2cccc3c2[C@H]1Cc1ccc(O)c(O)c1-3 [APOMORPHINE]
- ED50 (Mus musculus [1]): 6.4 mg/kg
- ED50 (Rattus norvegicus [4]): 0.03 mg/kg
- Animals (Rattus norvegicus [9]): 100%
- Reversal (Rattus norvegicus [8]): 104%
- ED200 (Rattus norvegicus [5]): 0.005 mg/kg
- ED50 (Mus musculus [10]): > 30 mg/kg
- inhibition in vivo at 2.5 mg/kg (Rattus norvegicus [11]): 100%

- inhibition [2]: 23%
SMILES: O=c1ccoc2cc(OCCCN3CCN(c4ccc(Cl)c(Cl)c4)CC3)ccc12
- ED50 (Mus musculus [1]): 14 mg/kg

- inhibition [2]: 24%
SMILES: O=c1ccoc2cc(OCCCN3CCN(c4ccc(F)cc4)CC3)ccc12
- DOPA level (Rattus norvegicus [12]): 1.36 µg/g
- Reversal (Rattus norvegicus [13]): -42%

- inhibition [2]: 9%
SMILES: O=c1ccoc2cccc(OCCCN3CCN(c4ccccc4)CC3)c12
- ED50 (Rattus norvegicus [7]): > 30 mg/kg
- % reversal (Rattus norvegicus [14]): inactive

- inhibition [2]: 29%
SMILES: O=c1ccoc2cc(OCCCN3CCN(c4cccc(O)c4)CC3)ccc12

- inhibition [2]: 8%
SMILES: O=c1ccoc2cc(OCCCN3CCc4c(oc5ccccc45)C3)ccc12
- ED50 (Mus musculus [1]): 13.5 mg/kg
- Reversal (Rattus norvegicus [8]): 29%
- ED50 (Rattus norvegicus [7]): > 30 mg/kg

- IC50 (Dopamine receptor): 349 nM
SMILES: O=c1ccoc2ccc(OCCCCN3CCN(c4ncccn4)CC3)cc12
- ED50 (Mus musculus [1]): 3.6 mg/kg
- Reversal (Rattus norvegicus [8]): 100%
- inhibition in vivo at 2.5 mg/kg (Rattus norvegicus [11]): 100%
- ED50 (Rattus norvegicus [7]): 8.2 mg/kg

- inhibition [2]: 29%
SMILES: Cc1ccccc1N1CCN(CCCOc2ccc3c(=O)ccoc3c2)CC1
- ED50 (Rattus norvegicus [7]): > 30 mg/kg
- % reversal (Rattus norvegicus [14]): inactive

SMILES: Nc1cccc(OCCCN2CCN(c3ccccc3)CC2)c1
- ED50 (Mus musculus [1]): 1.3 mg/kg

- inhibition [2]: 48%
SMILES: COc1ccccc1N1CCN(CCCOc2ccc3c(=O)ccoc3c2)CC1

SMILES: C1=C(c2ccccc2)CCN(CCCCc2c[nH]c3ccccc23)C1
- Animals (Rattus norvegicus [15]): 0%
- ED50 (Mus musculus [1]): 0.1 mg/kg
- ED50 (Rattus norvegicus [4]): 4.69 mg/kg
- Animals (Rattus norvegicus [16]): 0%
- ED200 (Rattus norvegicus [5]): 0.29 mg/kg
- ED50 (Rattus norvegicus [17]): 4.8 mg/kg

- inhibition [2]: 50%
SMILES: O=c1ccoc2cc(OCCCN3CCc4ccccc4C3)ccc12
- ED50 (Mus musculus [1]): 30 mg/kg

- inhibition [2]: 38%
SMILES: Cc1cccc(N2CCN(CCCOc3ccc4c(=O)ccoc4c3)CC2)c1
- % reversal (Rattus norvegicus [14]): inactive

- inhibition [2]: 20%
SMILES: O=c1ccoc2cc(OCCCN3CCN(c4ccccc4)CC3)ccc12
- Reversal (Rattus norvegicus [8]): 56%
- inhibition in vivo at 2.5 mg/kg (Rattus norvegicus [11]): 68%

- inhibition [2]: 40%
SMILES: O=c1ccoc2cc(OCCCN3CCC(c4ccccc4)CC3)ccc12

- inhibition [2]: 25%
SMILES: COc1ccc(N2CCN(CCCOc3ccc4c(=O)ccoc4c3)CC2)cc1

- inhibition [2]: 0%
SMILES: Cc1cccc(N2CCN(CCCOc3ccc4c(=O)ccoc4c3)CC2)c1C

SMILES: O=C(CCCN1CCC(O)(c2ccc(Cl)cc2)CC1)c1ccc(F)cc1 [HALOPERIDOL]
- DOPA level (Rattus norvegicus [18]): 2.72 µg/g

- inhibition [2]: 36%
SMILES: Cc1ccc(N2CCN(CCCOc3ccc4c(=O)ccoc4c3)CC2)cc1
- % reversal (Rattus norvegicus [14]): inactive

- inhibition [2]: 35%
SMILES: O=c1ccoc2cc(OCCCN3CCN(c4cccc(Cl)c4)CC3)ccc12
- Reversal (Rattus norvegicus [13]): -26%

SMILES: O=c1ccoc2cc(OCCCN3CCc4[nH]c5ccc(F)cc5c4C3)ccc12
- ED50 (Mus musculus [1]): 7.5 mg/kg
- Reversal (Rattus norvegicus [8]): -44%
- ED50 (Rattus norvegicus [7]): 5.5 mg/kg

- inhibition [2]: 31%
SMILES: O=c1ccoc2cc(OCCCN3CCN(Cc4ccccc4)CC3)ccc12
- ED50 (Mus musculus [1]): > 30 mg/kg

- inhibition [2]: 10%
SMILES: O=c1ccoc2cc(OCCCN3CCN(c4ccc(Cl)cc4)CC3)ccc12
- % reversal (Rattus norvegicus [14]): inactive

- inhibition [2]: 74%
SMILES: O=c1ccoc2cc(OCCCCN3CCN(c4ccccc4)CC3)ccc12
- Reversal (Rattus norvegicus [8]): 63%

- inhibition [2]: 17%
SMILES: O=c1ccoc2cc(OCCCN3CCN(c4cnccn4)CC3)ccc12
- ED50 (Mus musculus [1]): 26.3 mg/kg

- IC50 (Dopamine receptor): 243 nM
SMILES: O=c1ccoc2cc(OCCCN3CCC=C(c4ccccc4)C3)ccc12
- ED50 (Mus musculus [1]): 30.3 mg/kg

SMILES: O=c1ccoc2cc(OCCCN3CC=C(c4ccccc4)CC3)ccc12
- Reversal (Rattus norvegicus [8]): 54%
- Animals (Rattus norvegicus [19]): 0%
- inhibition in vivo at 2.5 mg/kg (Rattus norvegicus [11]): 90%
- ED50 (Rattus norvegicus [7]): 5.5 mg/kg
- Animals (Rattus norvegicus [20]): 0%

- inhibition [2]: 59%
SMILES: O=c1ccoc2cc(OCCCN3CCN(c4ccccc4Cl)CC3)ccc12

SMILES: CSc1ccc2c(c1)N(CCC1CCCCN1C)c1ccccc1S2 (configuration not stated) [THIORIDAZINE]
- ED50 [21]: 3.9 mg/kg
- EPS [22]: 3

- inhibition [2]: 73%
SMILES: O=c1ccoc2ccc(OCCCCN3CCN(c4ccccc4)CC3)cc12
- Animals (Rattus norvegicus [16]): 0%
- Reversal (Rattus norvegicus [8]): 84%
- Animals (Rattus norvegicus [23]): 0%
- inhibition in vivo at 2.5 mg/kg (Rattus norvegicus [11]): 94%

— ChEMBL document CHEMBL1125728, “Dopamine autoreceptor agonists as potential antipsychotics. 2. (Aminoalkoxy)-4H-1-benzopyran-4-ones” (J Med Chem, 1991)
